Results published in ChEMBL document CHEMBL1131066, “2-Substituted aminopyrido[2,3-d]pyrimidin-7(8H)-ones. structure-activity relationships against selected tyrosine kinases and in vitro and in vivo anticancer activity” (J Med Chem, 1998).
Values joined by “and” are separate entries in the source; they are usually repeats but may differ in a detail not shown here. Equal values may be shown once.

How the values were obtained:
[1] = test system: C6; assay: C6 cell growth in soft agar with discontinued treatment; assay type: functional, cell-based, Rattus norvegicus; details: c6
Summary of the method: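 C6 rat glioma cells given 3-day exposure to a concentration series, then washed free of inhibitor and plated in drug-free soft agar; colonies stained and counted after two weeks. IC50; mean of two experiments, each in duplicate.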

[2] = test system: C6; assay: C6 cell growth in soft agar with continuous treatment; assay type: functional, cell-based, Rattus norvegicus; details: c6
Summary of the method: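 C6 rat glioma cells (F10 Ham's with 15% horse serum, 2.5% fetal calf serum) exposed 3 days to a concentration series, then plated in soft agar with compound still present at the same concentration; colonies stained and counted after two weeks. IC50; mean of two experiments, each in duplicate.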

[3] = test system: C6; assay: Inhibition of C6 cell proliferation in sulforhodamine B assay; assay type: functional, cell-based, Rattus norvegicus; details: c6
Summary of the method: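 C6 rat glioma cells (F10 Ham's, 15% horse serum, 2.5% fetal calf serum) seeded and allowed 24 h to attach, then given serial 2-fold compound dilutions; 4 d at 37 °C, 5% CO2; growth read by sulforhodamine B staining. IC50; mean of two experiments, each in triplicate.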

[4] = target: T1, Fibroblast growth factor receptor 1 (Homo sapiens, UniProt P11362); assay: Inhibition of fibroblast growth factor receptor (FGFr) tyrosine kinase
T1 sequence (P11362 whole entry): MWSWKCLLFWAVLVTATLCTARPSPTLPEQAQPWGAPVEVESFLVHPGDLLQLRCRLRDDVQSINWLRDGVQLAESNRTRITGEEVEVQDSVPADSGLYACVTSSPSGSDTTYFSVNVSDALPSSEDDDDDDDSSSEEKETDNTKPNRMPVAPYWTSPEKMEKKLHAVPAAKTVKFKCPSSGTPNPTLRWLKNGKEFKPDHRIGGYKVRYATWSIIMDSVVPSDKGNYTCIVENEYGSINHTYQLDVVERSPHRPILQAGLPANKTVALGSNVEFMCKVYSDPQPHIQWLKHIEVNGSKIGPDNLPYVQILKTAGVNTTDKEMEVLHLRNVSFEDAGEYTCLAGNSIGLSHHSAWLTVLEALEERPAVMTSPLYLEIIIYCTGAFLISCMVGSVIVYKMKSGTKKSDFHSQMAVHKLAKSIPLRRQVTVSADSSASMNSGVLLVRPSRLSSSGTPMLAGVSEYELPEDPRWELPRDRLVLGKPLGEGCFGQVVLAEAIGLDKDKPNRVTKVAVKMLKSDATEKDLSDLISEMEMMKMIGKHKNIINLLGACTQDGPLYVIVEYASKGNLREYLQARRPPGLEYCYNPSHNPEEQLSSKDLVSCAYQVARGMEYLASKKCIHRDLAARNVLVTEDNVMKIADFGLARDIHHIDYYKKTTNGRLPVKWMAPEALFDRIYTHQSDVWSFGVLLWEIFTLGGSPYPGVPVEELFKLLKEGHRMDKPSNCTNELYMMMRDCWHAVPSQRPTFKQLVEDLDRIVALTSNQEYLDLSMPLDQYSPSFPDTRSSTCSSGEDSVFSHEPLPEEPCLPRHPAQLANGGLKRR
Summary of the method: (§1)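 Recombinant kinases (PDGFr-β, FGFr-1, c-Src), enzyme inhibition IC50. Mean of at least two separate determinations, each done in triplicate; replicate values typically varied under 30%.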

[5] = target: T1, Fibroblast growth factor receptor 1; assay: Inhibitory concentration evaluated against fibroblast growth factor receptor 1.
[6] = test system: SK-OV-3; assay: Difference in days for treated (T) and control (C) SKOV-3 cell tumors to reach 750 mg in mice at 40 mg/kg peroral dose, days 15-29 administration; assay type: functional; details: route oral
Summary of the method: (§2)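 Nude mice (NCr nu/nu), 18–22 g, 6–8 per group, randomized and implanted with serially passaged tumor fragments in the right axilla on day 0. Dosed by average cage weight. Vehicle was 50 mM sodium lactate buffer, pH 4.0, or a 0.5% methyl cellulose suspension for one compound. Cisplatin was given in saline. T − C is the difference in days for treated and control tumors to reach 750 mg.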

[7] = test system: Mus musculus; assay: Difference in days for treated (T) and control (C) PDGF-transfected fibroblast tumors to reach 750 mg in mice at 50 mg/kg peroral dose, days 1-15 administration; assay type: functional; details: route oral; summary of the method: as §2
[8] = test system: NIH3T3; assay: Growth of NIH3T3 cells in soft agar with continuous treatment; assay type: functional, cell-based; details: Mus musculus
Summary of the method: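 NIH3T3 cells transfected with PDGF-B exposed to a range of concentrations for 3 days, then cloned in soft agar with the same concentration kept present. Colonies stained and counted after two weeks. IC50; mean of two experiments, each in duplicate.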

[9] = test system: HT-29; assay: Difference in days for treated (T) and control (C) HT-29 cell tumors to reach 750 mg in mice at 44 mg/kg peroral dose, days 15-29 administration; assay type: functional; details: route oral; summary of the method: as §2
[10] = test system: MCF7; assay: Difference in days for treated (T) and control (C) MCF-7 cell tumors to reach 750 mg in mice at 50 mg/kg peroral dose, days 1-15 administration; assay type: functional; details: route oral; summary of the method: as §2
[11] = test system: COLO 205; assay: Net reduction in tumor burden between first and last treatments of COLO 205 cell tumors in mice at 40 mg/kg peroral dose, days 9-23 administration; assay type: functional; details: route oral
Summary of the method: (§3)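 NCr nu/nu nude mice (18–22 g, 6–8 per group, randomized) had tumor fragments, kept by serial passage in nude mice, implanted in the right axilla on day 0. Mice were dosed by average cage weight on the listed days, over a range from toxic to ineffective doses. Vehicle was 50 mM sodium lactate pH 4.0 or 0.5% methyl cellulose suspension. Net log cell kill was taken between first and last treatments.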

[12] = test system: C6; assay: Difference in days for treated (T) and control (C) C6 glioma cell tumors to reach 750 mg in mice at 50 mg/kg peroral dose, days 1-15 administration; assay type: functional; details: route oral; summary of the method: as §2
[13] = test system: COLO 205; assay: Difference in days for treated (T) and control (C) COLO 205 cell tumors to reach 750 mg in mice at 40 mg/kg peroral dose, days 9-23 administration; assay type: functional; details: route oral; summary of the method: as §2
[14] = test system: SK-OV-3; assay: Weight change of SK-OV-3 cell tumors in mice at 40 mg/kg peroral dose, days 15-29 administration; assay type: functional; details: route oral
Summary of the method: (§4)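 Nude mice (NCr nu/nu, 18–22 g, 6–8 per group) were randomized and implanted with serially passaged tumor fragments in the right axilla on day 0. Oral dosing was based on average cage weight, on the days stated, over a dose range from toxic to ineffective. Vehicle was 50 mM sodium lactate buffer, pH 4.0, or 0.5% methyl cellulose suspension. Host weight change is reported as maximum treatment-related loss.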

[15] = test system: Mus musculus; assay: Weight change of PDGF-transfected fibroblast cells in mice at 50 mg/kg peroral dose, days 1-15 administration; assay type: functional; details: route oral; summary of the method: as §4
[16] = test system: HT-29; assay: Weight change of HT-29 tumor cells in mice at 44 mg/kg peroral dose, days 15-29 administration; assay type: functional; details: route oral
Summary of the method: (§5)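 Tumor-bearing nude mice (NCr nu/nu, 18–22 g, 6–8 per group) were implanted in the right axilla with tumor fragments on day 0 and dosed by average cage weight. Vehicle was 50 mM sodium lactate pH 4.0, or 0.5% methyl cellulose suspension; cisplatin was given in saline. Host body weight change is given as the maximum treatment-related weight loss.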

[17] = test system: MCF7; assay: Weight change of MCF-7 tumor cells in mice at 50 mg/kg peroral dose, days 1-15 administration; assay type: functional, organism-based; parameters: dose 50 mg/kg; summary of the method: as §5
[18] = test system: C6; assay: Weight change of C6 glioma tumor cells in mice at 50 mg/kg peroral dose, days 1-15 administration; assay type: functional, organism-based; parameters: dose 50 mg/kg; summary of the method: as §5
[19] = test system: COLO 205; assay: Weight change of COLO 205 tumor cells in mice at 40 mg/kg peroral dose, days 9-23 administration; assay type: functional, organism-based; parameters: dose 40 mg/kg; summary of the method: as §5
[20] = test system: NIH3T3; assay: Growth of NIH3T3 cell colonies in soft agar with continuous treatment; assay type: functional, cell-based; details: Mus musculus
Summary of the method: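 Soft agar cloning used PDGF-B-transfected NIH3T3 (NIH3T3/PDGF) cells. Cells were exposed 3 days to a concentration series, then plated in soft agar with the matching compound concentration kept present. Colonies were stained and counted after two weeks. IC50; mean of two experiments, each in duplicate.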

[21] = test system: NIH3T3; assay: Inhibition of NIH3T3 proliferation by sulforhodamine B assay; assay type: functional, cell-based, Mus musculus; details: nih3t3
[22] = target: Platelet-derived growth factor receptor (Mus musculus, UniProt P05622+P26618); assay: Inhibition of PDGF-induced autophosphorylation of PDGF-R in NIH3T3 cells
[23] = target: Proto-oncogene tyrosine-protein kinase Src (Homo sapiens, UniProt P12931); assay: Inhibition of c-Src tyrosine kinase; assay type: functional; summary of the method: as §1
Chain of Proto-oncogene tyrosine-protein kinase Src (P12931 2-536 limits assumed): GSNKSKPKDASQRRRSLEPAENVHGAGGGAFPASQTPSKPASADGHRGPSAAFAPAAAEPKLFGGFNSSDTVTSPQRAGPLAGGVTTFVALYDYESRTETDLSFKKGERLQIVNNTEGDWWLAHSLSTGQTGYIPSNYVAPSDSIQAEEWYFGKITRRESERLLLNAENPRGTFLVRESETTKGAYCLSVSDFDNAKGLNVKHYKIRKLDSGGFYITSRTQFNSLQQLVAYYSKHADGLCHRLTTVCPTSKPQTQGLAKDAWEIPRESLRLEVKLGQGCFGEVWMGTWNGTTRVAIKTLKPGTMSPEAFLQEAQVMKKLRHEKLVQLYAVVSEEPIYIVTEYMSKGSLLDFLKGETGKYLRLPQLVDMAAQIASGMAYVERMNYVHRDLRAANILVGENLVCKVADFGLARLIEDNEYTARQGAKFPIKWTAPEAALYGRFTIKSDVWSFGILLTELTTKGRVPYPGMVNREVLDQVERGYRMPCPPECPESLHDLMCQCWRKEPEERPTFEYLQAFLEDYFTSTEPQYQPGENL

[24] = test system: MCF7; assay: Net reduction in tumor burden between first and last treatments of MCF-7 cell tumors in mice at 50 mg/kg peroral dose, days 1-15 administration; assay type: functional; details: route oral; summary of the method: as §3

CCN(CC)CCOc1cccc(Nc2ncc3cc(-c4c(Cl)cccc4Cl)c(=O)n(C)c3n2)c1
IC50 [1]: 2790 nM and 400 nM | IC50 [2]: 440 nM and 120 nM | IC50 [3]: 840 nM and 350 nM | IC50 [4]: 30 nM | IC50 [5]: 32 nM | T-C [6]: -0.4 days | T-C [7]: -0.4 days | IC50 [8]: 17 nM | T-C [9]: -2.5 days | T-C [10]: 0.8 days | Net cell kill [11]: -0.4 log10 | T-C [12]: -2 days | T-C [13]: 6.8 days | Weight change [14]: -2 g | Weight change [15]: -1.6 g | Weight change [16]: -2 g | Weight change [17]: Weight gain | Weight change [18]: Weight gain | Weight change [19]: Weight gain | IC50 [20]: 17 nM | IC50 [21]: 147 nM and 410 nM | IC50 [22]: 1.7 nM | IC50 [23]: 9 nM | Net cell kill [24]: -0.6 log10
